Active and inactive are the calls of the source. The calls are words filed in the database; no cut-off is given here.
What was measured:
[1] = Induction of IL6 expression in human HLA-DR(+), CD11c(+) and CD123(-) expressing mDC after 24 hrs by intracellular cytokine staining method; type: functional; parameters: concentration or dose not given beside the values
In short: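 PBMCs were stimulated with aqueous compound for 24 h, with GolgiPlug (10 ng/ml) present for the final 6 h. Cells were washed and surface-stained for lineage markers (mDC HLA-DR+ CD11c+ CD123−; pDC HLA-DR+ CD11c− CD123+). They were then permeabilized with Perm/Fix buffer and stained with fluorochrome-conjugated anti-cytokine antibodies for flow cytometry.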

[2] = test system: PBMC; assay: Reduction in IFNalpha production in primary human PBMC at >10 uM after 24 hrs by ELISA method; type: functional, cell-based
[3] = test system: PBMC; assay: Induction of IFNgamma production in primary human PBMC after 24 hrs by ELISA method; type: functional, cell-based
[4] = molecular target: T1, Toll-like receptor 7 (Homo sapiens, UniProt Q9NYK1); assay: Activation of human TLR7 expressed in HEK293 cells after 24 hrs by NFkappaB-mediated SEAP reporter gene assay; type: cell-based
T1 sequence (Q9NYK1 whole entry): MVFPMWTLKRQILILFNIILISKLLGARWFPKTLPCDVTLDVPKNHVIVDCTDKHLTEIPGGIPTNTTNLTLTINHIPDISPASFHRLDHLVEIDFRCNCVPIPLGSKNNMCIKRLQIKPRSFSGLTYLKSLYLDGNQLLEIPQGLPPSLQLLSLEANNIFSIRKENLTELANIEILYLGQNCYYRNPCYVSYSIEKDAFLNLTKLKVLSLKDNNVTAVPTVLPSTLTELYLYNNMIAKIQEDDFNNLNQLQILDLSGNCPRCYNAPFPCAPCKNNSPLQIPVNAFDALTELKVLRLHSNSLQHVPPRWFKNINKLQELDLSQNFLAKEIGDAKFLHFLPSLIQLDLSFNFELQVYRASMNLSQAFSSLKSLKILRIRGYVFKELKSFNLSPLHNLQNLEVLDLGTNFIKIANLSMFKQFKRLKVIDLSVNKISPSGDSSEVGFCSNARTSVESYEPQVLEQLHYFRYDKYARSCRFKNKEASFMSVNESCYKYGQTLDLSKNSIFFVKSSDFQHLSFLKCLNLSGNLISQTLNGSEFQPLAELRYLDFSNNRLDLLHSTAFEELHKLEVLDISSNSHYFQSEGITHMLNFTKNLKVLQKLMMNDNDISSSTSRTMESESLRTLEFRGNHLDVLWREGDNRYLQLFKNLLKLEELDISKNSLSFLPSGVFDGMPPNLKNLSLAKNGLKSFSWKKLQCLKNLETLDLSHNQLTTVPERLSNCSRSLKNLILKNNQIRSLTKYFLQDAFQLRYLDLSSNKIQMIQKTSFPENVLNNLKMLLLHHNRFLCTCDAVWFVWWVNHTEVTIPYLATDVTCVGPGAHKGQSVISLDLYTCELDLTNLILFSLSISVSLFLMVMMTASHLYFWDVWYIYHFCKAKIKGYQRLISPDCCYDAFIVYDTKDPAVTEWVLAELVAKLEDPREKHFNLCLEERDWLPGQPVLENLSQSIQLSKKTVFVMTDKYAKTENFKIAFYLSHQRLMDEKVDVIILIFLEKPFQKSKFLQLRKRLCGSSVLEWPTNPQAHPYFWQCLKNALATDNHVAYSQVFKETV
In short: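 HEK293 cells stably transfected with hTLR7 or hTLR8 plus an NF-kB-driven SEAP reporter were kept in DMEM/10% FBS with selection antibiotics. Aqueous compound formulations were added for 24 h, and supernatant SEAP was read colorimetrically. Points were run in triplicate and averaged. Activity was scaled to the maximum of a reference agonist set at 100%. EC50 was taken from dose-response curves with 95% CI.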

[5] = test system: PBMC; assay: Induction of TNFalpha production in primary human PBMC after 24 hrs by ELISA method; type: functional, cell-based
In short: (§1)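 Ficoll-isolated healthy-donor PBMCs at 0.5 × 10^6 cells/well in RPMI-1640/10% FBS were stimulated 24 h with aqueous compound. Supernatant TNFa was assayed with a […]. Data are from three donors in triplicate, with SEM shown.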

[6] = test system: PBMC; assay: Induction of TNFalpha production in primary human PBMC at 0.001 to 10 uM after 24 hrs by ELISA method; type: functional, cell-based; in short: as §1
[7] = molecular target: T2, Toll-like receptor 8 (Homo sapiens, UniProt Q9NR97); assay: Activation of human TLR8 expressed in HEK293 cells after 24 hrs by NFkappaB-mediated SEAP reporter gene assay; type: cell-based
T2 sequence (Q9NR97 whole entry): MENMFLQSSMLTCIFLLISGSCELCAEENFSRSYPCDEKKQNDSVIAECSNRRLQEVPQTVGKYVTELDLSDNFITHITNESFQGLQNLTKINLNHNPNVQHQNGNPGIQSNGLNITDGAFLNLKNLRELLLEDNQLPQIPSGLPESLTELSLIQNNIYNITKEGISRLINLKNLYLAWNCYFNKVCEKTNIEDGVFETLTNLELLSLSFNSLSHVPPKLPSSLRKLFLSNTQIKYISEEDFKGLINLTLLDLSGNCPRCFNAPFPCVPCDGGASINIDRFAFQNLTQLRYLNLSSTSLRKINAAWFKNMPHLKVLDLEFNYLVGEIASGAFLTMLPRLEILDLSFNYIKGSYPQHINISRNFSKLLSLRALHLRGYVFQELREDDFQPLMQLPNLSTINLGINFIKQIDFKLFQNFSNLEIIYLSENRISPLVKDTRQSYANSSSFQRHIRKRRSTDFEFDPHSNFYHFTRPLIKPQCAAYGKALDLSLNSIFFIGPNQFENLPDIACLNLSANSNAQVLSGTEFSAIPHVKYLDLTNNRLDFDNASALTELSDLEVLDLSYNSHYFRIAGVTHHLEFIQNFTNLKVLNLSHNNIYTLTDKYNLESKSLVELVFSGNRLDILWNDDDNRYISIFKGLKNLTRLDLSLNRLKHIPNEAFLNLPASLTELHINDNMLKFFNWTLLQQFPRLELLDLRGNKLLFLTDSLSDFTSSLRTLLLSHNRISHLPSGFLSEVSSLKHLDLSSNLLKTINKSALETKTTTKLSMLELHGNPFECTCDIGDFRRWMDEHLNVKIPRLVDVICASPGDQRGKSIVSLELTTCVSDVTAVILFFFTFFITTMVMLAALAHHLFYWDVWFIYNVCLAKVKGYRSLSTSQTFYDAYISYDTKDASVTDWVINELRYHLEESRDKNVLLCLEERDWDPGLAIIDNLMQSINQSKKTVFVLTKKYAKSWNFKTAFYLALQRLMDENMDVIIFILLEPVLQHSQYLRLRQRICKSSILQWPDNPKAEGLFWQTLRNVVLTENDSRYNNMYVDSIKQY
In short: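 HEK293 cells stably transfected with hTLR7 or hTLR8 plus an NF-kB-driven SEAP reporter were kept in DMEM/10% FBS with selection antibiotics. Aqueous compound formulations were added for 24 h, and supernatant SEAP was read colorimetrically. Points were run in triplicate and averaged.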

[8] = test system: PBMC; assay: Induction of IFNalpha production in primary human PBMC at 0.001 to 10 uM after 24 hrs by ELISA method; type: functional, cell-based
In short: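 Fresh healthy-donor PBMCs were isolated by Ficoll and plated at 0.5 × 10^6 cells/well in RPMI-1640/10% FBS with antibiotics. Aqueous compound formulations were added for 24 h across 0.0001–10 µM. Supernatant IFNa was measured by ELISA. Data are from three donors, each run in triplicate, with SEM shown.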

[9] = test system: HEK293; assay: Toxicity against human TLR8 expressing HEK293 cells after 24 hrs by live/dead fixable aqua staining method; type: cell-based; details: hek293, 24 h
In short: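 HEK293-hTLR8 reporter cells were stimulated with compound for 24 h. Cells were then incubated with Live/Dead fixable Aqua dye for 30 min, washed extensively, and read for viability by flow cytometry.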

Row | EC50 ([4]; read-out: EC50) [µM] | EC50 ([7]; read-out: EC50) [µM] | EC50 ([4]; hek293) | EC50 ([7]; hek293) | SMILES | Activity [1] [%] | inhibition [2] | Activity [3] | Activity [5] | Activity [6] | Activity [8] | Activity [9]
1 | 0.15 | 131 | – | – | CCCCOc1nc(N)c2[nH]c(=O)n(CCCCC3CCNCC3)c2n1.Cl | 22.3 | Dose-dependent effect | Active | Active | Dose-dependent effect | Active | Toxic
2 | – | – | Not Active | Not Active | CCCCOc1nc(N)c2[nH]c(=O)n(C3CCNCC3)c2n1.Cl | – | – | inactive | inactive | – | inactive | –
3 | 0.15 | 231 | – | – | CCCCOc1nc(N)c2[nH]c(=O)n(CCC3CCNCC3)c2n1.Cl | 4.91 | Dose-dependent effect | Active | Active | Dose-dependent effect | Active | Non-toxic
